Laboratory results as given in ChEMBL document CHEMBL1148965, “Cytotoxic and other metabolites of Aspergillus inhabiting the rhizosphere of Sonoran desert plants” (J Nat Prod, 2004).
Activity calls are given as the source filed them. No cut-off for these calls is given here.

Key:
NCI-H460 [1] = test: Cytotoxicity against human NCI-H460 cells by MTT assay; format: functional, cell-based
How it was run: (§1)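 Cells were exposed to DMSO-dissolved samples for 72 h in RPMI-1640 with 10% fetal bovine serum. Viability was read by tetrazolium (MTT) colorimetry. IC50 was taken as the concentration giving 50% inhibition of cell proliferation/survival. WI-38 are normal human primary fibroblasts.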

[2] = Cytotoxicity against human WI38 cells by MTT assay; format: cell-based; details: WI-38; how it was run: as §1
MCF7 [3] = test: Cytotoxicity against human MCF7 cells by MTT assay; format: functional, cell-based; how it was run: as §1
SF-268 [4] = test: Cytotoxicity against human SF268 cells by MTT assay; format: functional, cell-based; how it was run: as §1
MIA PaCa-2 [5] = test: Cytotoxicity against human MIAPaCa2 cells by MTT assay; format: functional, cell-based; how it was run: as §1
NCI-H460 [6] = test: Cytotoxicity against human NCI-H460 cells at 10 ug/mL by MTT assay; format: functional, cell-based
MCF7 [7] = test: Cytotoxicity against human MCF7 cells at 10 ug/mL by MTT assay; format: functional, cell-based
SF-268 [8] = test: Cytotoxicity against human SF268 cells at 10 ug/mL by MTT assay; format: functional, cell-based
MIA PaCa-2 [9] = test: Cytotoxicity against human MIAPaCa2 cells at 10 ug/mL by MTT assay; format: functional, cell-based
[10] = Cytotoxicity against human WI38 cells at 10 ug/mL by MTT assay; format: cell-based; details: wi-38

SMILES: COc1cccc2c1C(=O)c1c(O)c3c(c(O)c1C2=O)C[C@@](O)(C(=O)CO)C[C@@H]3O[C@H]1C[C@H](N)[C@H](O)[C@H](C)O1 [DOXORUBICIN]
- IC50 (NCI-H460 [1]): 0.01 µM
- IC50 [2]: 0.3 µM

SMILES: C[C@H]1CCCC(O)CC(=O)c2c(O)cc(O)cc2CC(=O)O1 (stereo not given in full)
- IC50 (NCI-H460 [1]): 2.1 µM
- IC50 (MCF7 [3]): 2 µM
- IC50 (SF-268 [4]): 4.1 µM
- IC50 (MIA PaCa-2 [5]): 3.3 µM
- IC50 [2]: 11.6 µM

SMILES: C/C=C/C1=CC(=O)[C@](C)(/C=C/C=C/CC)O1
- IC50 (NCI-H460 [1]): 5.5 µM
- IC50 (MCF7 [3]): 11.7 µM
- IC50 (SF-268 [4]): 6.8 µM
- IC50 (MIA PaCa-2 [5]): 6.3 µM

SMILES: C[C@H]1CCC/C=C/C(=O)c2c(O)cc(O)cc2CC(=O)O1 [DEHYDROCURVULARIN]
- IC50 (NCI-H460 [1]): 1.1 µM
- IC50 (MCF7 [3]): 1.3 µM
- IC50 (SF-268 [4]): 2.5 µM
- IC50 (MIA PaCa-2 [5]): 1.9 µM
- IC50 [2]: 3.6 µM

SMILES: COCC(C)C1(O)OC(=O)C=C1OC (stereo not given)
- Activity (NCI-H460 [6]): inactive
- Activity (MCF7 [7]): inactive
- Activity (SF-268 [8]): inactive
- Activity (MIA PaCa-2 [9]): inactive
- Activity [10]: Non-toxic

SMILES: C=C(C)C1(O)OC(=O)C=C1OC (stereo not given) [PENICILLIC ACID]
- IC50 (NCI-H460 [1]): 5.8 µM
- IC50 (MCF7 [3]): 12.8 µM
- IC50 (SF-268 [4]): 20 µM
- IC50 (MIA PaCa-2 [5]): 8 µM
- IC50 [2]: 57.5 µM

SMILES: CC/C=C/C=C/[C@]1(C)OC(CC(C)O)=CC1=O (stereo not given in full) [TERREFURANONE]
- Activity (NCI-H460 [6]): inactive
- Activity (MCF7 [7]): inactive
- Activity (SF-268 [8]): inactive
- Activity (MIA PaCa-2 [9]): inactive
- Activity [10]: Non-toxic

SMILES: COC1CCC[C@H](C)OC(=O)Cc2cc(O)cc(O)c2C(=O)C1 (stereo not given in full)
- IC50 (NCI-H460 [1]): 0.9 µM
- IC50 (MCF7 [3]): 0.6 µM
- IC50 (SF-268 [4]): 0.9 µM
- IC50 (MIA PaCa-2 [5]): 1.2 µM
- IC50 [2]: 1.7 µM

SMILES: COC1=CC(=O)OC1(O)C(C)C (stereo not given)
- Activity (NCI-H460 [6]): inactive
- Activity (MCF7 [7]): inactive
- Activity (SF-268 [8]): inactive
- Activity (MIA PaCa-2 [9]): inactive
- Activity [10]: Non-toxic

SMILES: C=CC(C)(C)[C@]12CC3C(=O)Nc4ccccc4C(=O)N3[C@H]1N(C(C)=O)c1ccccc12 (stereo not given in full)
- Activity (NCI-H460 [6]): inactive
- Activity (MCF7 [7]): inactive
- Activity (SF-268 [8]): inactive
- Activity (MIA PaCa-2 [9]): inactive
- Activity [10]: Non-toxic

SMILES: C=CC(C)(C)c1[nH]c2ccccc2c1C1=C(O)C(=O)C(c2c[nH]c3ccccc23)=C(CC=C(C)C)C1=O [TERREQUINONE A]
- IC50 (NCI-H460 [1]): 5.6 µM
- IC50 (MCF7 [3]): 6.8 µM
- IC50 (SF-268 [4]): 13.9 µM
- IC50 (MIA PaCa-2 [5]): 5.4 µM

SMILES: COC1=CC(=O)C[C@](C)(O)[C@H]1O (relative stereo)
- Activity (NCI-H460 [6]): inactive
- Activity (MCF7 [7]): inactive
- Activity (SF-268 [8]): inactive
- Activity (MIA PaCa-2 [9]): inactive
- Activity [10]: Non-toxic
